Experimental data reported in ChEMBL document CHEMBL3272030, “Synthesis and biological properties of some spin-labeled 9-aminoacridines” (J Med Chem, 1976).
pIC50: −log10 of the molar value. Calls of active or inactive are those of the source. The rule behind the calls is not given here.

How the values were obtained:
L1210 [1] = test: Cytotoxicity against mouse L1210 cells assessed as growth inhibition at 100 ug/ml after 24 hrs; type: functional
Summary of the method: (§1)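 L1210 leukemia cells seeded at 10^5 cells/ml and grown in static culture in RPMI 1630 medium with fetal calf serum. Drug tested at 0.01–100 µg/ml, with 24 h and 48 h exposures. Read-out is percent inhibition of growth. Assays were run in triplicate, and values are the mean of two separate experiments.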

L1210 [2] = test: Cytotoxicity against mouse L1210 cells assessed as growth inhibition at 100 ug/ml after 48 hrs; type: functional; summary of the method: as §1
L1210 [3] = test: Cytotoxicity against mouse L1210 cells assessed as growth inhibition at 10 ug/ml after 24 hrs; type: functional; summary of the method: as §1
L1210 [4] = test: Cytotoxicity against mouse L1210 cells assessed as growth inhibition at 10 ug/ml after 48 hrs; type: functional; summary of the method: as §1
L1210 [5] = test: Cytotoxicity against mouse L1210 cells assessed as growth inhibition at 1 ug/ml after 24 hrs; type: functional; summary of the method: as §1
L1210 [6] = test: Cytotoxicity against mouse L1210 cells assessed as growth inhibition at 1 ug/ml after 48 hrs; type: functional; summary of the method: as §1
L1210 [7] = test: Cytotoxicity against mouse L1210 cells assessed as growth inhibition at 0.1 ug/ml after 24 hrs; type: functional; summary of the method: as §1
L1210 [8] = test: Cytotoxicity against mouse L1210 cells assessed as growth inhibition at 0.1 ug/ml after 48 hrs; type: functional; summary of the method: as §1
L1210 [9] = test: Cytotoxicity against mouse L1210 cells assessed as growth inhibition at 0.01 ug/ml after 24 hrs; type: functional; summary of the method: as §1
L1210 [10] = test: Cytotoxicity against mouse L1210 cells assessed as growth inhibition at 0.01 ug/ml after 48 hrs; type: functional; summary of the method: as §1
Calf thymus DNA [11] = test: Binding affinity to calf thymus DNA assessed as decrease in DNA sedimentation coefficient at 5.2 x 10^-6 M relative to untreated control; type: nucleic-acid assay; details: Bos taurus
Summary of the method: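 Calf thymus DNA was mixed with compound at 5.2 × 10^-6 M and incubated 30 min at about 22°. Sedimentation was run in an analytical ultracentrifuge at 20°, with UV scanning at 260 nm. Each run included a drug-free DNA control. Sedimentation coefficients were not corrected for density or viscosity.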

[12] = target: T1, Bacterial DNA-directed RNA polymerase (Bacteria) (UniProt P0A8V2+P0A7Z4+P0A8T7+P0A800); test: Stimulation of Escherichia coli DNA-primed RNA polymerase activity using [8-14C]ATP at 400 ug/ml by scintillation counting; type: protein-complex assay
T1 sequence (P0A7Z4 whole entry partner): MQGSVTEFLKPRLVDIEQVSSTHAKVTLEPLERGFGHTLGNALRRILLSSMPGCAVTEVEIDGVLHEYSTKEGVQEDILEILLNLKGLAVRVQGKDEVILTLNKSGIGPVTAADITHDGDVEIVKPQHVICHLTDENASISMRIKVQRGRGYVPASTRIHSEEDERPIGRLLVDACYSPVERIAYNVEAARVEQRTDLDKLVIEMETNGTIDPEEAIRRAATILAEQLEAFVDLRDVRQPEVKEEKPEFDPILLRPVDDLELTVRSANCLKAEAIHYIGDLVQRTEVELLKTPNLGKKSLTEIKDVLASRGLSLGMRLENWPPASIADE
T1 sequence (P0A800 2-91 partner limits assumed): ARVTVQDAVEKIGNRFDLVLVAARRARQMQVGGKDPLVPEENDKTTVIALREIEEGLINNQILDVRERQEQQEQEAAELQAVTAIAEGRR
T1 sequence (P0A8T7 whole entry partner): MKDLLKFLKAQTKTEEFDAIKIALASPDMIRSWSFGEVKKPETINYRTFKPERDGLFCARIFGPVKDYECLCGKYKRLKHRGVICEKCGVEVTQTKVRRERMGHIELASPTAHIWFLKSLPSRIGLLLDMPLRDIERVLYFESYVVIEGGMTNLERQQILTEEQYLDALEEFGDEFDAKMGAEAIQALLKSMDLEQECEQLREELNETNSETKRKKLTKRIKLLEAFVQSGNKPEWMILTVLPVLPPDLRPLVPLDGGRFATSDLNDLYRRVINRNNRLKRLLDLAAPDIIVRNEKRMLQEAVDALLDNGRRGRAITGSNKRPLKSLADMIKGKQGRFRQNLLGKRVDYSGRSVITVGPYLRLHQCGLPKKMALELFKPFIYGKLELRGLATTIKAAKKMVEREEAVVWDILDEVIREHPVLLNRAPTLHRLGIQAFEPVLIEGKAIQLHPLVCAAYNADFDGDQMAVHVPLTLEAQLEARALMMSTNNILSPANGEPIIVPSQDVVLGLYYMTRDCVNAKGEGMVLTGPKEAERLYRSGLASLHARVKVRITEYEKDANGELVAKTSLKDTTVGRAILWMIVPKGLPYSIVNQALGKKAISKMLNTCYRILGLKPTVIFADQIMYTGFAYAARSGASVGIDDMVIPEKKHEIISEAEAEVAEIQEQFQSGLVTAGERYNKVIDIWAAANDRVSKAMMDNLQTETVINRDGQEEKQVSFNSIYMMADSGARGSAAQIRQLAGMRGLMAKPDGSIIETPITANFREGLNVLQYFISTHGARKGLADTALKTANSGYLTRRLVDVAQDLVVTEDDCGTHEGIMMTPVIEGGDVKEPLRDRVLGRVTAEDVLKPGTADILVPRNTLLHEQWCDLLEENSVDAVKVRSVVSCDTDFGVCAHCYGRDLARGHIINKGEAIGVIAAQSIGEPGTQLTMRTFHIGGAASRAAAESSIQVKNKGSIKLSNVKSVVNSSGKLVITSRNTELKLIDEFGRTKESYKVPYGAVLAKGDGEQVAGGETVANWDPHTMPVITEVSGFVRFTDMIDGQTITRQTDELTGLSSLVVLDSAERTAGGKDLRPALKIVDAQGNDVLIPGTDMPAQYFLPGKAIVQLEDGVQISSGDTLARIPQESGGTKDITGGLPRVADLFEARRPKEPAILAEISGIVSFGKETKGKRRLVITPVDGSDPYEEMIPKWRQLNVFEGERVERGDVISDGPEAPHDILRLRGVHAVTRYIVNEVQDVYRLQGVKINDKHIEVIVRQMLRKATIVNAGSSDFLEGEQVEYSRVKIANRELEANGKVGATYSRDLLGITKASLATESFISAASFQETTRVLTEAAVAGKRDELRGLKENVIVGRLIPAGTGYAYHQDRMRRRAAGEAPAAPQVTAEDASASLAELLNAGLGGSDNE
T1 sequence (P0A8V2 whole entry): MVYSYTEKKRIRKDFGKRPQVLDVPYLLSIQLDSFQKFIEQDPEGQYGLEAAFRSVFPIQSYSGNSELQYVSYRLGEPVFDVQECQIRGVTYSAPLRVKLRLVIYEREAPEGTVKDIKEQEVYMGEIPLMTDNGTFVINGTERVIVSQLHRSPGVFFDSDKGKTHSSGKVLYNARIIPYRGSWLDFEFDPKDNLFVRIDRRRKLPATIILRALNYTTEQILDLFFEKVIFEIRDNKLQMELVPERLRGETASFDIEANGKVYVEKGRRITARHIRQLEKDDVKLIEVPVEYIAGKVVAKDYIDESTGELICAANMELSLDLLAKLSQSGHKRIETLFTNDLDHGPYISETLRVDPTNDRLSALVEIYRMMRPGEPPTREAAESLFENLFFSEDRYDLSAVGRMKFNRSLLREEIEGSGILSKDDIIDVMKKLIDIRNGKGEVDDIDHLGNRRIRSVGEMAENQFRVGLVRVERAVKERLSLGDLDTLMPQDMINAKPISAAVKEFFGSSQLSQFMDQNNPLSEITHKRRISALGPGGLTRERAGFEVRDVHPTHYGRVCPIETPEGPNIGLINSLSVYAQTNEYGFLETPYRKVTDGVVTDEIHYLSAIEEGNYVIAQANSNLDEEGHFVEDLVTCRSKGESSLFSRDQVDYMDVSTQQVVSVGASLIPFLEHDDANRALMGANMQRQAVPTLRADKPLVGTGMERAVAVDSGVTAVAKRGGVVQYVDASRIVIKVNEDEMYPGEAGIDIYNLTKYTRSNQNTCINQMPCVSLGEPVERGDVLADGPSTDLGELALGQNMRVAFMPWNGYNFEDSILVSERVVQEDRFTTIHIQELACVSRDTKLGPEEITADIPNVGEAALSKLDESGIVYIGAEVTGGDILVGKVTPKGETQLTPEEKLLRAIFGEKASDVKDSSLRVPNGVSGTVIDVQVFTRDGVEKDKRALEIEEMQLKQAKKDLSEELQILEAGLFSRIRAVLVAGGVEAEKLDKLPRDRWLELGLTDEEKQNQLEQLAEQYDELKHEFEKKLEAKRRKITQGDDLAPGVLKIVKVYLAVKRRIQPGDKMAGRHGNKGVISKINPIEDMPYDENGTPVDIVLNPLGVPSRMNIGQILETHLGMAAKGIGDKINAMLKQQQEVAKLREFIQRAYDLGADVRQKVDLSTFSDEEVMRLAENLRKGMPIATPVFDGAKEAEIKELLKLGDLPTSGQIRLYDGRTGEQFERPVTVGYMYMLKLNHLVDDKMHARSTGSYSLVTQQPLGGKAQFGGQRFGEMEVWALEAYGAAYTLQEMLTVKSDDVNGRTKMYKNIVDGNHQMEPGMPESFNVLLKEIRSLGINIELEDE
Summary of the method: (§2)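 Commercial E. coli RNA polymerase was used, with calf thymus DNA template (3.65 µg) in 0.125 ml containing Tris-HCl pH 8.0, MgCl2, β-mercaptoethanol, CTP/UTP/GTP (0.019 µmol each) and [8-14C]ATP (0.019 µmol). Compound in DMSO was added before the enzyme; controls received DMSO. Mixtures were incubated 10 min at 37°. Acid-insoluble label was collected by filter-disk assay and counted by liquid scintillation.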

[13] = target: T1, Bacterial DNA-directed RNA polymerase (Bacteria); test: Stimulation of Escherichia coli DNA-primed RNA polymerase activity using [8-14C]ATP at 200 ug/ml by scintillation counting; type: protein-complex assay; summary of the method: as §2
[14] = target: T1, Bacterial DNA-directed RNA polymerase (Bacteria); test: Stimulation of Escherichia coli DNA-primed RNA polymerase activity using [8-14C]ATP at 100 ug/ml by scintillation counting; type: protein-complex assay; summary of the method: as §2
[15] = target: T1, Bacterial DNA-directed RNA polymerase (Bacteria); test: Stimulation of Escherichia coli DNA-primed RNA polymerase activity using [8-14C]ATP at 50 ug/ml by scintillation counting; type: protein-complex assay; summary of the method: as §2
[16] = target: T1, Bacterial DNA-directed RNA polymerase (Bacteria); test: Stimulation of Escherichia coli DNA-primed RNA polymerase activity using [8-14C]ATP at 25 ug/ml by scintillation counting; type: protein-complex assay; summary of the method: as §2
Calf thymus DNA [17] = test: Binding affinity to calf thymus DNA by ESR spectrum; type: nucleic-acid assay; details: Bos taurus
[18] = target: T1, Bacterial DNA-directed RNA polymerase (Bacteria); test: Stimulation of Escherichia coli DNA-primed RNA polymerase activity using [8-14C]ATP by scintillation counting; type: protein-complex assay; summary of the method: as §2
[19] = target: T1, Bacterial DNA-directed RNA polymerase (Bacteria); test: Inhibition of Escherichia coli DNA-primed RNA polymerase activity using [8-14C]ATP at 400 ug/ml by scintillation counting; type: protein-complex assay; parameters: scale not given: the % may be the effect or the level left; summary of the method: as §2
[20] = target: T1, Bacterial DNA-directed RNA polymerase (Bacteria); test: Inhibition of Escherichia coli DNA-primed RNA polymerase activity using [8-14C]ATP at 200 ug/ml by scintillation counting; type: protein-complex assay; parameters: scale not given: the % may be the effect or the level left; summary of the method: as §2
[21] = target: T1, Bacterial DNA-directed RNA polymerase (Bacteria); test: Inhibition of Escherichia coli DNA-primed RNA polymerase activity using [8-14C]ATP at 100 ug/ml by scintillation counting; type: protein-complex assay; parameters: scale not given: the % may be the effect or the level left; summary of the method: as §2
[22] = target: T1, Bacterial DNA-directed RNA polymerase (Bacteria); test: Inhibition of Escherichia coli DNA-primed RNA polymerase activity using [8-14C]ATP at 50 ug/ml by scintillation counting; type: protein-complex assay; parameters: scale not given: the % may be the effect or the level left; summary of the method: as §2
[23] = target: T1, Bacterial DNA-directed RNA polymerase (Bacteria); test: Inhibition of Escherichia coli DNA-primed RNA polymerase activity using [8-14C]ATP at 25 ug/ml by scintillation counting; type: protein-complex assay; parameters: scale not given: the % may be the effect or the level left; summary of the method: as §2
[24] = target: Bacterial DNA-directed RNA polymerase (Bacteria, UniProt P0A7Z4+P0A800+P0A8T7+P0A8V2); test: Inhibition of Escherichia coli DNA-primed RNA polymerase activity using [8-14C]ATP by scintillation counting; type: protein-complex assay; summary of the method: as §2
Calf thymus DNA [25] = test: Binding affinity to calf thymus DNA assessed as decrease in DNA sedimentation coefficient at 20 x 10^-6 M relative to untreated control; type: nucleic-acid assay; details: Bos taurus

Structure (SMILES)	growth inhibition (GI) (L1210 [1])	growth inhibition (GI) (L1210 [2])	growth inhibition (GI) (L1210 [3])	growth inhibition (GI) (L1210 [4])	growth inhibition (GI) (L1210 [5])	growth inhibition (GI) (L1210 [6])	growth inhibition (GI) (L1210 [7])	growth inhibition (GI) (L1210 [8])	growth inhibition (GI) (L1210 [9])	growth inhibition (GI) (L1210 [10])	Ratio (Calf thymus DNA [11])	Activity [12]	Activity [13]	Activity [14]	Activity [15]	Activity [19]	Activity [20]	Activity [21]	Activity [22]	Activity [23]	other results
COc1cc(NS(C)(=O)=O)ccc1Nc1c2ccccc2nc2ccccc12 [AMSACRINE]	–	–	–	–	–	–	–	–	–	–	–	–	–	–	–	–	–	–	–	–	inhibition of growth at 100 µg/mL (L1210 [1]; L1210, 24 h, read-out: GI): 57%; inhibition of growth at 100 µg/mL (L1210 [2]; L1210, 48 h, read-out: GI): 92%; inhibition of growth at 10 µg/mL (L1210 [3]; L1210, 24 h, read-out: GI): 50%; inhibition of growth at 10 µg/mL (L1210 [4]; L1210, 48 h, read-out: GI): 87%; inhibition of growth at 1 µg/mL (L1210 [5]; L1210, 24 h, read-out: GI): 42%; inhibition of growth at 1 µg/mL (L1210 [6]; L1210, 48 h, read-out: GI): 82%; inhibition of growth at 0.1 µg/mL (L1210 [7]; L1210, 24 h, read-out: GI): 29%; inhibition of growth at 0.1 µg/mL (L1210 [8]; L1210, 48 h, read-out: GI): 75%; inhibition of growth at 0.01 µg/mL (L1210 [9]; L1210, 24 h, read-out: GI): 6%; inhibition of growth at 0.01 µg/mL (L1210 [10]; L1210, 48 h, read-out: GI): 8%
COc1ccc2nc3cc(Cl)ccc3c(NC3CC(C)(C)N([O])C(C)(C)C3)c2c1	6%	78%	11%	63%	9%	24%	12%	7%	3%	8%	1.02	116%	125%	129%	120%	–	–	–	–	–	Activity [16]: 108%; Activity (Calf thymus DNA [17]): Active; Activity [18]: Dose-dependent effect
CC1(C)CC(NCCCNc2c3ccccc3nc3ccccc23)CC(C)(C)N1[O]	47%	86%	56%	87%	10%	16%	0%	0%	0%	0%	–	–	–	–	–	12%	20%	31%	42%	71%	–
Nc1c2ccccc2nc2ccccc12	–	–	–	–	–	–	–	–	–	–	–	–	–	–	–	1.8%	4%	31%	31%	40%	–
CC1(C)CC(Nc2c3ccccc3nc3ccccc23)CC(C)(C)N1[O]	53%	87%	49%	84%	27%	56%	1%	7%	0%	2%	1.04	–	–	–	–	9%	21%	36%	77%	96%	–
COc1ccc2nc3cc(Cl)ccc3c(NC3CC(C)(C)N([O])C(C)(C)C3)c2n1	0%	38%	0%	15%	0%	0%	0%	0%	0%	0%	1.05	108%	114%	110%	110%	–	–	–	–	–	Activity [16]: 108%; Activity [18]: Dose-dependent effect
CC1(C)CC(CNc2c3ccccc3nc3ccccc23)C(C)(C)N1[O] (stereo unspecified)	48%	82%	46%	79%	12%	29%	3%	2%	0%	3%	1.08	–	–	–	–	10%	22%	45%	70%	87%	–
CCN(CC)CCCC(C)Nc1c2ccc(Cl)cc2nc2ccc(OC)cc12 (stereo unspecified) [QUINACRINE]	–	–	–	–	–	–	–	–	–	–	–	–	–	–	–	–	–	–	–	–	pIC50 [24]: 4.70
COc1ccc2nc3cc(Cl)ccc3c(NCC3CC(C)(C)N([O])C3(C)C)c2c1 (stereo unspecified)	40%	74%	35%	76%	6%	19%	0%	5%	10%	7%	1.04	107%	102%	106%	106%	–	–	–	–	–	Activity [16]: 112%; Activity [18]: Dose-dependent effect
Nc1ccc2cc3ccc(N)cc3nc2c1	–	–	–	–	–	–	–	–	–	–	–	–	–	–	–	–	–	–	–	–	Ratio (Calf thymus DNA [25]): 1.13
